Experimental data: paper PMC4216208 (Journal of Medicinal Chemistry, 2014)

How the values were obtained:
O. volvulus L3 larvae = details: 100 μM; cited from earlier work
C. elegans [1] = assay: Metabolism of closantel in C. elegans; assay type: in vitro ADME, Caenorhabditis elegans
HEK 293T/17 cells = assay: Mitochondrial-uncoupling assay; assay type: cell-based, human; details: 50 μM compound, TMRE staining
Outline: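 HEK 293T/17 cells were trypsinised and suspended at 1−2 × 10^6 cells/mL in DMEM with 10% FBS, then given test compound (50 μM) or DMSO for 30 min at 37 °C. TMRE (~450 nM final) was added for 30 min in the dark at 37 °C. Cells were washed twice in 0.2% BSA/PBS, resuspended, and read by plate fluorescence (em 575 nm). Unstained and DMSO controls were included; mean ± sd, n = 3.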

C. elegans [2] = assay: Bioaccumulation in C. elegans; assay type: in vitro ADME, Caenorhabditis elegans; details: late-stage L4 worms, 10 μM (2 nmol/mg worm), 6 h, LC-MS of homogenates
Outline: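 Synchronised C. elegans grown to late L4 on E. coli OP50 at 25 °C for 40 h, water-washed, and suspended in M9 at ~5−10 worms/μL. Dosed at 10 μM final (~2 nmol/mg worm) from DMSO stock, 6 or 12 h at rt. Washed in 0.1% SDS then water, frozen, lyophilised, weighed, extracted into cold MeOH/MeCN with internal standard. Quantified by LC-ESI-MS against blank-worm calibration; mean ± sd, n = 3.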

In the case of `Cc1cc(C(C#N)c2ccc(Cl)cc2)c(Cl)cc1NC(=O)c1cc(I)cc(I)c1O` (centres unmarked) [Compound 1, closantel], the “effect on molting of O. volvulus L3 to L4 larvae” value (O. volvulus L3 larvae) is given as “inhibit the molting”, the “sulfation, glycosylation and glucuronidation of the salicylate moiety in C. elegans homogenates” value (C. elegans [1]) is given as “not observed” and the “primary metabolic pathway in C. elegans” value (C. elegans [1]; minor pathway, forms two monoiodoclosantel isomers) is given as “reductive deiodination”. The “mitochondrial-uncoupling (protonophoric) activity” value (HEK 293T/17 cells) was “mitochondrial-uncoupling activity” and the “accumulation in C. elegans (in words)” value (C. elegans [2]) was “accumulated in C. elegans”.
